In ChEMBL document CHEMBL5247680, “Design, Synthesis, and Biological Activity of Thioguanine-Modified Pleuromutilin Derivatives” (ACS Med Chem Lett, 2023):
≈ marks a conversion by molar mass, not a printed value. Calls of active or inactive are those of the source. The calls are words filed in the database; no cut-off is given here.

Experiments:
[1] = tested on: Staphylococcus epidermidis; test: Antibacterial activity against Methicillin-resistant Staphylococcus epidermidis ATCC 51625 assessed as bacterial growth inhibition incubated for 20 to 24 hrs by microbroth serial dilution assay; format: functional; settings: time 20-24 hrs
[2] = tested on: Staphylococcus epidermidis; test: Selectivity ratio of MBC for antibacterial activity against Methicillin-sensitive Staphylococcus epidermidis […] to MIC for antibacterial activity against Methicillin-sensitive Staphylococcus epidermidis […]; format: functional
Staphylococcus aureus [3] = test: Antibacterial activity against Methicillin-resistant Staphylococcus aureus ATCC 43300 assessed as bacterial growth inhibition incubated for 20 to 24 hrs by microbroth serial dilution assay; format: functional; settings: time 20-24 hrs
Staphylococcus aureus [4] = test: Antibacterial activity against Staphylococcus aureus ATCC 25923 assessed as bacterial growth inhibition incubated for 20 to 24 hrs by microbroth serial dilution assay; format: functional; settings: time 20-24 hrs
Staphylococcus aureus [5] = test: Antibacterial activity against Methicillin-resistant Staphylococcus aureus ATCC 33591 assessed as bacterial growth inhibition incubated for 20 to 24 hrs by microbroth serial dilution assay; format: functional; settings: time 20-24 hrs
[6] = tested on: Staphylococcus epidermidis; test: Antibacterial activity against Methicillin-sensitive Staphylococcus epidermidis ATCC 12228 assessed as bacterial growth inhibition incubated for 20 to 24 hrs by microbroth serial dilution assay; format: functional; settings: time 20-24 hrs
Staphylococcus aureus [7] = test: Selectivity ratio of MBC for antibacterial activity against Methicillin-resistant Staphylococcus aureus ATCC 43300 to MIC for antibacterial activity against Methicillin-resistant Staphylococcus aureus ATCC 43300; format: functional
Staphylococcus aureus [8] = test: Selectivity ratio of MBC for antibacterial activity against Methicillin-sensitive Staphylococcus aureus ATCC 29213 to MIC for antibacterial activity against Methicillin-sensitive Staphylococcus aureus ATCC 29213
Staphylococcus aureus [9] = test: Selectivity ratio of MBC for antibacterial activity against Staphylococcus aureus to MIC for antibacterial activity against Staphylococcus aureus; format: functional
Staphylococcus aureus [10] = test: Antibacterial activity against Methicillin-sensitive Staphylococcus aureus ATCC 29213 assessed as bacterial growth inhibition incubated for 20 to 24 hrs by microbroth serial dilution assay
Staphylococcus aureus [11] = test: Selectivity ratio of MBC for antibacterial activity against Methicillin-resistant Staphylococcus aureus ATCC 33591 to MIC for antibacterial activity against Methicillin-resistant Staphylococcus aureus ATCC 33591; format: functional
[12] = tested on: Staphylococcus epidermidis; test: Selectivity ratio of MBC for antibacterial activity against Methicillin-resistant Staphylococcus epidermidis ATCC 51625 to MIC for antibacterial activity against Methicillin-resistant Staphylococcus epidermidis ATCC 51625; format: functional
Staphylococcus aureus [13] = test: Antibacterial activity against Methicillin-resistant Staphylococcus aureus ATCC 33591 assessed as bacterial growth inhibition at 1 to 2 times MIC measured upto 24 hrs by time kill assay; format: functional, organism-based
How it was run: (§1)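 MRSA ATCC 33591 time-kill curves at 1×, 2× and 4× MIC, with a tiamulin positive control and an untreated growth control. Viable counts were taken as CFU·mL⁻¹ at time points through incubation, including 2, 8 and 12 h.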

Staphylococcus aureus [14] = test: In vivo Antibacterial activity against Methicillin-resistant Staphylococcus aureus in ICR mouse thigh infection model assessed as reduction in bacterial load at 40 mg/kg, IP by […]; format: functional
Staphylococcus aureus [15] = test: Antibacterial activity against Methicillin-resistant Staphylococcus aureus ATCC 33591 assessed as bacterial colony inhibition at 1 to 2 times MIC measured upto 24 hrs by time kill assay; format: functional, organism-based; how it was run: as §1
Staphylococcus aureus [16] = test: Antibacterial activity against Methicillin-resistant Staphylococcus aureus ATCC 33591 assessed as bacterial bactericidal effect at 1 to 2 times MIC measured upto 24 hrs by time kill assay; format: functional, organism-based; how it was run: as §1

SMILES | MIC [1] [µg/mL] | Ratio [2] | MIC (Staphylococcus aureus [3]) [µg/mL] | MIC (Staphylococcus aureus [4]) [µg/mL] | MIC (Staphylococcus aureus [5]) [µg/mL] | MIC [6] [µg/mL] | Ratio (Staphylococcus aureus [7]) | Ratio (Staphylococcus aureus [8]) | Ratio (Staphylococcus aureus [9]) | MIC (Staphylococcus aureus [10]) [µg/mL] | Ratio (Staphylococcus aureus [11]) | Ratio [12] | Activity (Staphylococcus aureus [13]) | Activity (Staphylococcus aureus [14]) | Activity (Staphylococcus aureus [15]) | Activity (Staphylococcus aureus [16])
C=C[C@]1(C)C[C@@H](OC(=O)CSc2nc(N)nc3c2ncn3C(=O)OCC)[C@@]2(C)C3C(=O)CC[C@@]3(CC[C@H]2C)[C@@H](C)[C@@H]1O (some centres undefined) | 0.25 (≈ 0.417 µM) | >4 | 0.125 (≈ 0.208 µM) | 0.25 (≈ 0.417 µM) | 0.25 (≈ 0.417 µM) | < 0.0078 | >4 | >4 | 4 | 0.125 (≈ 0.208 µM) |  |  |  |  |  | 
C=C[C@]1(C)C[C@@H](OC(=O)CSc2nc(N)nc3[nH]cnc23)[C@@]2(C)C3C(=O)CC[C@@]3(CC[C@H]2C)[C@@H](C)[C@@H]1O (some centres undefined) | 0.125 (≈ 0.237 µM) | >4 | 0.125 (≈ 0.237 µM) | 0.25 (≈ 0.474 µM) | 0.125 (≈ 0.237 µM) | 0.125 (≈ 0.237 µM) |  |  | >4 | 0.125 (≈ 0.237 µM) | 4 | 2 |  |  |  | 
C=C[C@]1(C)C[C@@H](OC(=O)CSc2nc(NC(=O)CN3CCOCC3)nc3[nH]cnc23)[C@@]2(C)C3C(=O)CC[C@@]3(CC[C@H]2C)[C@@H](C)[C@@H]1O (some centres undefined) | 0.125 (≈ 0.191 µM) | >4 | 1 (≈ 1.53 µM) | 0.5 (≈ 0.764 µM) | 1 (≈ 1.53 µM) | 0.0156 (≈ 0.0238 µM) | >4 | >4 |  | 1 (≈ 1.53 µM) | >4 |  |  |  |  | 
C=C[C@]1(C)C[C@@H](OC(=O)CSCCN(CC)CC)[C@]2(C)[C@H](C)CC[C@]3(CCC(=O)[C@H]32)[C@@H](C)[C@@H]1O [TIAMULIN] | 1 (≈ 2.03 µM) | >4 | 2 (≈ 4.05 µM) | 2 (≈ 4.05 µM) | 1 (≈ 2.03 µM) | 0.5 (≈ 1.01 µM) |  | >4 | 4 | 1 (≈ 2.03 µM) |  |  | Active | 1 10^7CFU/g | Active | inactive
C=C[C@]1(C)C[C@@H](OC(=O)CSc2nc(N)nc3c2ncn3C(=O)Nc2cccc(C(F)(F)F)c2)[C@@]2(C)C3C(=O)CC[C@@]3(CC[C@H]2C)[C@@H](C)[C@@H]1O (some centres undefined) | 0.125 (≈ 0.175 µM) | >4 | 0.25 (≈ 0.35 µM) | 0.25 (≈ 0.35 µM) | 0.25 (≈ 0.35 µM) | 0.0156 (≈ 0.0218 µM) |  |  | >4 | 0.125 (≈ 0.175 µM) |  | 4 |  |  |  | 
C=C[C@]1(C)C[C@@H](OC(=O)CSc2nc(N)nc3c2ncn3C(=O)NCc2cccc(OC)c2)[C@@]2(C)C3C(=O)CC[C@@]3(CC[C@H]2C)[C@@H](C)[C@@H]1O (some centres undefined) | 0.0625 (≈ 0.0905 µM) | >4 | 0.125 (≈ 0.181 µM) | 0.125 (≈ 0.181 µM) | 0.125 (≈ 0.181 µM) | 0.0156 (≈ 0.0226 µM) |  | 4 | >4 | 0.0625 (≈ 0.0905 µM) | 4 | 2 |  |  |  | 
C=C[C@]1(C)C[C@@H](OC(=O)CSc2nc(N)nc3c2ncn3C(=O)Nc2ccc(F)cc2)[C@@]2(C)C3C(=O)CC[C@@]3(CC[C@H]2C)[C@@H](C)[C@@H]1O (some centres undefined) | 0.125 (≈ 0.188 µM) | >4 | 0.125 (≈ 0.188 µM) | 0.125 (≈ 0.188 µM) | 0.125 (≈ 0.188 µM) | 0.0156 (≈ 0.0235 µM) |  | 2 | >4 | 0.25 (≈ 0.376 µM) |  | 4 |  |  |  | 
C=C[C@]1(C)C[C@@H](OC(=O)CSc2nc(NC(=O)CN3CCCC3)nc3[nH]cnc23)[C@@]2(C)C3C(=O)CC[C@@]3(CC[C@H]2C)[C@@H](C)[C@@H]1O (some centres undefined) | 1 (≈ 1.57 µM) | >4 | 1 (≈ 1.57 µM) | 2 (≈ 3.13 µM) | 2 (≈ 3.13 µM) | 2 (≈ 3.13 µM) |  | 4 | >4 | 2 (≈ 3.13 µM) | 4 | 4 |  |  |  | 
C=C[C@]1(C)C[C@@H](OC(=O)CSC(C)(C)CNC(=O)[C@H](N)C(C)C)[C@]2(C)[C@H](C)CC[C@]3(CCC(=O)[C@H]32)[C@@H](C)[C@@H]1O [VALNEMULIN] | 0.125 (≈ 0.221 µM) | >4 | 0.125 (≈ 0.221 µM) | 0.25 (≈ 0.443 µM) | 0.25 (≈ 0.443 µM) | 2 (≈ 3.54 µM) | 4 | >4 | 1 | 0.125 (≈ 0.221 µM) |  |  |  |  |  | 
